Measurements published in ChEMBL document CHEMBL1121608, “Modification of the 5' position of purine nucleosides. 2. Synthesis and some cardiovascular properties of adenosine-5'-(N-substituted)carboxamides” (J Med Chem, 1980).

Assays:
Canis familiaris [1] = assay: Tested for the percent increase in coronary sinus partial pressure of oxygen (PO2) in open chest anesthetized dog at intravenous dosage of 0.10 mg/kg; type: functional, Canis lupus familiaris; conditions: dose 0.1 mg/kg
Canis familiaris [2] = assay: Total time in minutes elapsed from the initiation of the change until return to the pretest value of oxygen partial pressure in coronary sinus of anesthetized dog at intravenous dosage of 0.10 mg/kg; type: functional, Canis lupus familiaris; conditions: dose 0.1 mg/kg
Canis familiaris [3] = assay: Total time in minutes elapsed from the initiation of the change until return to the pretest value of heart rate in coronary sinus of anesthetized dog at intravenous dosage of 0.01 mg/kg; type: functional, Canis lupus familiaris
Canis familiaris [4] = assay: Total time in minutes elapsed from the initiation of the change until return to the pretest value of blood pressure in coronary sinus of anesthetized dog at intravenous dosage of 0.10 mg/kg; type: functional, Canis lupus familiaris; conditions: dose 0.1 mg/kg
How it was run: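 Open-chest anesthetized dogs were given the compound intravenously. Duration is the total minutes from the start of the change until return to the pretest value. Blood pressure was recorded as change from control.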

Canis familiaris [5] = assay: Total time in minutes elapsed from the initiation of the change until return to the pretest value of heart rate in coronary sinus of anesthetized dog at intravenous dosage of 0.10 mg/kg; type: functional, Canis lupus familiaris; conditions: dose 0.1 mg/kg
Canis familiaris [6] = assay: Total time in minutes elapsed from the initiation of the change until return to the pretest value of oxygen partial pressure in coronary sinus of anesthetized dog at intravenous dosage of 0.01 mg/kg; type: functional, Canis lupus familiaris
[7] = Lethal dose in mice after intraperitoneal administration; type: toxicity, organism-based; conditions: mouse, in vivo, ip
How it was run: (§1)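 Male and female mice, three per dose group, were given the compound by the stated route in increments of 0.5 log doses. The LD50 was estimated as an approximate value.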

Canis familiaris [8] = assay: tested for the percent increase in heart rate (HR) in open chest anesthetized dog at intravenous dosage of 0.10 mg/kg; type: functional, Canis lupus familiaris; conditions: dose 0.1 mg/kg
Canis familiaris [9] = assay: Tested for percent increase in coronary sinus partial pressure of oxygen (PO2) in open chest anesthetized dog at intravenous dosage of 0.01 mg/kg; type: functional, Canis lupus familiaris
[10] = Lethal dose in mice after peroral administration; type: toxicity, organism-based; conditions: mouse, in vivo, po; how it was run: as §1
Canis familiaris [11] = assay: Total time in minutes elapsed from the initiation of the change until return to the pretest value of blood pressure in coronary sinus of anesthetized dog at intravenous dosage of 0.01 mg/kg; type: functional, Canis lupus familiaris
Canis familiaris [12] = assay: Tested for percent increase in coronary sinus partial pressure of oxygen (PO2) in open chest anesthetized dog at intravenous dosage of 1.00 mg/kg; type: functional, Canis lupus familiaris
Canis familiaris [13] = assay: Total time in minutes elapsed from the initiation of the change until return to the pretest value of oxygen partial pressure in coronary sinus of anesthetized dog at intravenous dosage of 1 mg/kg; type: functional, Canis lupus familiaris
How it was run: (§2)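 Open-chest anesthetized dogs given compound by intravenous injection. Coronary sinus PO2 was monitored, and duration was the total time in minutes from the onset of the change until return to the pretest value.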

Canis familiaris [14] = assay: Total time in minutes elapsed from the initiation of the change until return to the pretest value of blood pressure in coronary sinus of anesthetized dog at intravenous dosage of 1.00 mg/kg; type: functional, Canis lupus familiaris
Canis familiaris [15] = assay: Tested for the percent increase in aortic blood pressure (BP) in open chest anesthetized dog at intravenous dosage of 1.00 mg/kg; type: functional, Canis lupus familiaris, Artery
How it was run: (§3)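 Open-chest anesthetized dogs, compound given iv at the stated dose. Aortic blood pressure is reported as the change from the control (pre-dose) value. Other set-up follows the group's earlier cardiovascular protocol.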

Canis familiaris [16] = assay: Total time in minutes elapsed from the initiation of the change until return to the pretest value of heart rate in coronary sinus of anesthetized dog at intravenous dosage of 1 mg/kg; type: functional, Canis lupus familiaris
Mus musculus [17] = assay: Tested for the lethal dose in mice after administration intraperitoneally; type: functional; conditions: ip; how it was run: as §1
Canis familiaris [18] = assay: tested for the percent increase in heart rate (HR) in open chest anesthetized dog at intravenous dosage of 1 mg/kg; type: functional, Canis lupus familiaris
Canis familiaris [19] = assay: tested for the percent increase in aortic blood pressure (BP) in open chest anesthetized dog at intravenous dosage of 1 mg/kg; type: functional, Canis lupus familiaris, Artery
How it was run: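 Open-chest anesthetized dogs received intravenous doses. Aortic blood pressure was recorded as the change from control.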

Mus musculus [20] = assay: Tested for the lethal dose in mice after administration perorally; type: functional; conditions: po; how it was run: as §1
Canis familiaris [21] = assay: tested for percent increase in coronary sinus partial pressure of oxygen (PO2) in open chest anesthetized dog at intravenous dosage of 1 mg/kg; type: functional, Canis lupus familiaris
Canis familiaris [22] = assay: Total time in minutes elapsed from the initiation of the change until return to the pretest value of blood pressure in coronary sinus of anesthetized dog at intravenous dosage of 1 mg/kg; type: functional, Canis lupus familiaris
Canis familiaris [23] = assay: Total time in minutes elapsed from the initiation of the change until return to the pretest value of blood pressure in coronary sinus of anesthetized dog at intravenous dosage of 5 mg/kg; type: functional, Canis lupus familiaris
Canis familiaris [24] = assay: Total time in minutes elapsed from the initiation of the change until return to the pretest value of heart rate in coronary sinus of anesthetized dog at intravenous dosage of 5.00 mg/kg; type: functional, Canis lupus familiaris
Canis familiaris [25] = assay: Total time in minutes elapsed from the initiation of the change until return to the pretest value of oxygen partial pressure in coronary sinus of anesthetized dog at intravenous dosage of 5 mg/kg; type: functional, Canis lupus familiaris; how it was run: as §2
Canis familiaris [26] = assay: Tested for the percent increase in coronary sinus partial pressure of oxygen (PO2) in open chest anesthetized dog at intravenous dosage of 5.00 mg/kg; type: functional, Canis lupus familiaris
Canis familiaris [27] = assay: Tested for the percent increase in aortic blood pressure (BP) in open chest anesthetized dog at intravenous dosage of 5.00 mg/kg; type: functional, Canis lupus familiaris, Artery; how it was run: as §3
Canis familiaris [28] = assay: tested for the percent increase in heart rate (HR) in open chest anesthetized dog at intravenous dosage of 0.05 mg/kg; type: functional, Canis lupus familiaris
Canis familiaris [29] = assay: Total time in minutes elapsed from the initiation of the change until return to the pretest value of heart rate in coronary sinus of anesthetized dog at intravenous dosage of 0.05 mg/kg; type: functional, Canis lupus familiaris
Canis familiaris [30] = assay: tested for percent increase in coronary sinus partial pressure of oxygen (PO2) in open chest anesthetized dog at intravenous dosage of 0.05 mg/kg; type: functional, Canis lupus familiaris
Canis familiaris [31] = assay: Total time in minutes elapsed from the initiation of the change until return to the pretest value of oxygen partial pressure in coronary sinus of anesthetized dog at intravenous dosage of 0.05 mg/kg; type: functional, Canis lupus familiaris
Canis familiaris [32] = assay: Total time in minutes elapsed from the initiation of the change until return to the pretest value of blood pressure in coronary sinus of anesthetized dog at intravenous dosage of 0.05 mg/kg; type: functional, Canis lupus familiaris
Canis familiaris [33] = assay: Total time in minutes elapsed from the initiation of the change until return to the pretest value of oxygen partial pressure in coronary sinus of anesthetized dog at intravenous dosage of 10 mg/kg; type: functional, Canis lupus familiaris; how it was run: as §2
Canis familiaris [34] = assay: Tested for the percent increase in coronary sinus partial pressure of oxygen (PO2) in open chest anesthetized dog at intravenous dosage of 10.00 mg/kg; type: functional, Canis lupus familiaris
Canis familiaris [35] = assay: Total time in minutes elapsed from the initiation of the change until return to the pretest value of blood pressure in coronary sinus of anesthetized dog at intravenous dosage of 10 mg/kg; type: functional, Canis lupus familiaris
Canis familiaris [36] = assay: Total time in minutes elapsed from the initiation of the change until return to the pretest value of heart rate in coronary sinus of anesthetized dog at intravenous dosage of 10 mg/kg; type: functional, Canis lupus familiaris
Canis familiaris [37] = assay: Tested for the percent increase in aortic blood pressure (BP) in open chest anesthetized dog at intravenous dosage of 10.00 mg/kg; type: functional, Canis lupus familiaris, Artery; how it was run: as §3
Canis familiaris [38] = assay: Tested for percent increase in coronary sinus partial pressure of oxygen (PO2) in open chest anesthetized dog at intravenous dosage of 2.00 mg/kg; type: functional, Canis lupus familiaris
Canis familiaris [39] = assay: Total time in minutes elapsed from the initiation of the change until return to the pretest value of blood pressure in coronary sinus of anesthetized dog at intravenous dosage of 2 mg/kg; type: functional, Canis lupus familiaris
Canis familiaris [40] = assay: Total time in minutes elapsed from the initiation of the change until return to the pretest value of oxygen partial pressure in coronary sinus of anesthetized dog at intravenous dosage of 2 mg/kg; type: functional, Canis lupus familiaris; how it was run: as §2
Canis familiaris [41] = assay: Total time in minutes elapsed from the initiation of the change until return to the pretest value of heart rate in coronary sinus of anesthetized dog at intravenous dosage of 2 mg/kg; type: functional, Canis lupus familiaris
Canis familiaris [42] = assay: Tested for the percent increase in aortic blood pressure (BP) in open chest anesthetized dog at intravenous dosage of 2.00 mg/kg; type: functional, Canis lupus familiaris, Artery; how it was run: as §3

NC(=O)[C@H]1OC(n2cnc3c(N)ncnc32)[C@H](O)[C@@H]1O (stereo partly drawn)
PO2 (Canis familiaris [1]): 41% | Duration (Canis familiaris [2]): 240 min | Duration (Canis familiaris [3]): 25 min | Duration (Canis familiaris [4]): 240 min | Duration (Canis familiaris [5]): 240 min | Duration (Canis familiaris [6]): 25 min | LD50 [7]: 5 mg/kg | HR (Canis familiaris [8]): 72% | PO2 (Canis familiaris [9]): 79% | LD50 [10]: 50 mg/kg | Duration (Canis familiaris [11]): 20 min

CN(C)C(=O)[C@H]1OC(n2cnc3c(N)ncnc32)[C@H](O)[C@@H]1O (stereo partly drawn)
PO2 (Canis familiaris [12]): 0% | Duration (Canis familiaris [13]): 0 min | LD50 [7]: 50 mg/kg | Duration (Canis familiaris [14]): 0 min | BP (Canis familiaris [15]): 0% | LD50 [10]: 1000 mg/kg | Duration (Canis familiaris [16]): 0 min

Nc1ncnc2c1ncn2C1O[C@H](C(=O)NCc2ccccc2)[C@@H](O)[C@H]1O (stereo partly drawn)
LD50 (Mus musculus [17]): 200 mg/kg | HR (Canis familiaris [18]): 13% | BP (Canis familiaris [19]): 5 mmHg | Duration (Canis familiaris [13]): 60 min | LD50 (Mus musculus [20]): > 1000 mg/kg | PO2 (Canis familiaris [21]): 48% | Duration (Canis familiaris [22]): 60 min | Duration (Canis familiaris [16]): 24 min

Nc1ncnc2c1ncn2C1O[C@H](C(=O)NC23CC4CC(CC(C4)C2)C3)[C@@H](O)[C@H]1O (stereo partly drawn)
Duration (Canis familiaris [23]): 8 min | Duration (Canis familiaris [24]): 60 min | HR (Canis familiaris [18]): 55% | BP (Canis familiaris [19]): 22 mmHg | Duration (Canis familiaris [13]): 30 min | LD50 [7]: > 300 mg/kg | Duration (Canis familiaris [25]): 60 min | PO2 (Canis familiaris [26]): 209% | LD50 [10]: > 300 mg/kg | PO2 (Canis familiaris [21]): 56% | BP (Canis familiaris [27]): 5 mmHg | Duration (Canis familiaris [22]): 1 min | Duration (Canis familiaris [16]): 2 min

Nc1ncnc2c1ncn2C1O[C@H](C(=O)NCC2CC2)[C@@H](O)[C@H]1O (stereo partly drawn)
HR (Canis familiaris [28]): 0% | Duration (Canis familiaris [29]): 0 min | PO2 (Canis familiaris [30]): 47% | LD50 [7]: 20 mg/kg | LD50 [10]: 200 mg/kg | Duration (Canis familiaris [31]): 120 min | Duration (Canis familiaris [32]): 120 min

CCN(CC)CCNC(=O)[C@H]1OC(n2cnc3c(N)ncnc32)[C@H](O)[C@@H]1O (stereo partly drawn)
PO2 (Canis familiaris [12]): 57% | Duration (Canis familiaris [33]): 60 min | PO2 (Canis familiaris [34]): 25% | Duration (Canis familiaris [13]): 6 min | LD50 [7]: 50 mg/kg | BP (Canis familiaris [15]): 0% | Duration (Canis familiaris [35]): 22 min | Duration (Canis familiaris [36]): 60 min | BP (Canis familiaris [37]): 7% | LD50 [10]: > 1000 mg/kg | Duration (Canis familiaris [22]): 0 min | Duration (Canis familiaris [16]): 0 min

Nc1ncnc2c1ncn2[C@@H]1O[C@H](CO)[C@@H](O)[C@H]1O [ADENOSINE]
PO2 (Canis familiaris [38]): 200% | Duration (Canis familiaris [39]): 2 min | Duration (Canis familiaris [40]): 2 min | Duration (Canis familiaris [41]): 4 min | BP (Canis familiaris [42]): 60 mmHg
